Experimental data: ChEMBL document CHEMBL1124689, “Thienylpyrazoloquinolines with high affinity to benzodiazepine receptors: continuous shift from inverse agonist to agonist properties depending on the size of the alkyl substituent” (J Med Chem, 1989)
The source made the active and inactive calls. The rule behind the calls is not given here.

Tests used:
[1] = target: GABA-A receptor; anion channel; assay: Displacing potential to [3H]diazepam binding to benzodiazepine receptor in Wistar rat cerebral cortex; type: tissue-based
Mus musculus [2] = assay: Inhibition of tonic convulsions and death in mice after administration of 2.5 mg/kg of compound intravenously; type: functional; settings: route intravenous
In short: (§1)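 Proconvulsant (inverse agonist) assay in groups of 8–16 male mice. Each mouse received the compound iv and was immediately challenged with a sub-convulsive dose of pentylenetetrazole sc, either 75 or 90 mg/kg. Animals were watched for 2 h for tonic convulsions and death. The value is the percentage of animals affected at the stated dose.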

Mus musculus [3] = assay: Inverse agonist activity was evaluated by potentiation of the pentylenetetrazole (PTZ) (90 mg/kg) induced convulsions; type: functional
In short: (§2)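 Male mice, groups of 8–16, given test compound iv and immediately challenged with subconvulsive PTZ (75 or 90 mg/kg sc). Tonic convulsions and death recorded over 2 h; dose producing effect in 50% derived by probit method with 95% confidence limits, or percentage of animals affected at a single dose.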

Mus musculus [4] = assay: Inverse agonist activity was evaluated by potentiation of the pentylenetetrazole (PTZ) (75 mg/kg) induced convulsions; type: functional; in short: as §2
Mus musculus [5] = organism: Mus musculus; assay: Agonist activity was evaluated by inhibition of the PTZ-induced convulsions at a PTZ dose of 125 mg/ kg; type: functional; settings: PTZ 125 mg/kg
In short: (§3)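 Male mice, groups of 8–16; test compound given iv, then immediately PTZ 125 mg/kg sc (convulsive dose). Endpoint: prevention of tonic convulsions and death over 2 h; dose protecting 50% computed by probit method with 95% confidence limits; partial activity given as percentage of animals affected at a stated dose.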

Mus musculus [6] = assay: Inverse agonist activity was evaluated by potentiation of the pentylenetetrazole (PTZ) (75 mg/kg) induced convulsions; inactive to 10; type: functional, organism-based; in short: as §2
Mus musculus [7] = assay: Inverse agonist activity was evaluated by potentiation of the pentylenetetrazole (PTZ) (90 mg/kg) induced convulsions; inactive to 10; type: functional, organism-based; in short: as §2
Mus musculus [8] = organism: Mus musculus; assay: Agonist activity was evaluated by inhibition of the PTZ-induced convulsions at a PTZ dose of 125 mg/ kg; inactive to 10; type: functional, organism-based; parameters: dose 125 mg/ kg; in short: as §3
Mus musculus [9] = assay: Inhibition to produce tonic convulsions and death in mice after administration of 10 mg/kg intravenously; type: functional; settings: route intravenous; in short: as §1

Structure (SMILES) | Ki [1] | ED50 (Mus musculus [3]) | ED50 (Mus musculus [5]) | other results
Cc1ccc2c(c1)ncc1c(=O)n(-c3cccs3)[nH]c12 | 0.41 nM | 0.57 mg/kg |  | inhibition in vivo at 2.5 mg/kg (Mus musculus [2]): 62.5%
Cc1ccc2c(c1)ncc1c(=O)n(-c3ccsc3)[nH]c12 | 0.73 nM | 0.14 mg/kg |  | ED50 (Mus musculus [4]): 0.43 mg/kg
Cc1ccc2c(c1)ncc1c(=O)n(-c3csc(C)c3)[nH]c12 | 0.32 nM | 0.13 mg/kg |  | ED50 (Mus musculus [4]): 0.47 mg/kg
Cc1ccc2c(c1)ncc1c(=O)n(-c3ccc(C)s3)[nH]c12 | 0.32 nM |  | 0.16 mg/kg | 
Cc1csc(-n2[nH]c3c(cnc4cc(C)ccc43)c2=O)c1 | 0.48 nM | 5.15 mg/kg |  | ED50 (Mus musculus [6]): inactive
CCOC(=O)c1cc2c(cn1)[nH]c1ccccc12 |  | 0.46 mg/kg |  | ED50 (Mus musculus [4]): 1 mg/kg
CCc1csc(-n2[nH]c3c(cnc4cc(C)ccc43)c2=O)c1 | 0.6 nM |  | 5.15 mg/kg | 
CCCc1cc(-n2[nH]c3c(cnc4cc(C)ccc43)c2=O)cs1 | 1.04 nM |  |  | ED50 (Mus musculus [7]): inactive; ED50 (Mus musculus [8]): inactive
CN1C(=O)CN=C(c2ccccc2)c2cc(Cl)ccc21 [DIAZEPAM] |  |  | 0.15 mg/kg | 
CCc1ccc(-n2[nH]c3c(cnc4cc(C)ccc43)c2=O)s1 | 1.02 nM |  | 0.32 mg/kg | 
CCc1cc(-n2[nH]c3c(cnc4cc(C)ccc43)c2=O)cs1 | 0.41 nM |  |  | inhibition in vivo at 10 mg/kg (Mus musculus [9]): 50%; ED50 (Mus musculus [6]): inactive
CCCc1csc(-n2[nH]c3c(cnc4cc(C)ccc43)c2=O)c1 | 1.01 nM |  | 3.54 mg/kg | 
O=C1C2C=Nc3ccccc3C2=NN1c1ccccc1 (centres undefined) [CGS-8216] |  | 0.2 mg/kg |  | ED50 (Mus musculus [6]): inactive
CCCCc1ccc(-n2[nH]c3c(cnc4cc(C)ccc43)c2=O)s1 | 1.48 nM |  | 0.22 mg/kg | 
O=C1C2C=Nc3ccccc3C2=NN1c1ccc(Cl)cc1 (centres undefined) [CGS-9896] |  |  | 0.07 mg/kg | 
